The nature of assay [1]: Cytotoxicity against human HCT116 cells assessed as growth inhibition at 50 uM after 48 hrs by SRB assay. The format is functional. To be noted: HCT-116, 48 h, read-out: GI. In outline: (§1)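 Single-concentration screen at 50 µM. Cells grew 24 h at 37 °C, then had 48 h exposure in complete medium.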
On the technique in general: Sulforhodamine B stains cellular protein and so reports cell mass.

Assay [2] is described as follows: Cytotoxicity against human COLO205 cells assessed as growth inhibition at 50 uM after 48 hrs by SRB assay. The following applies: COLO 205, 48 h, read-out: GI. Type of assay: functional. The method in brief:
as §1

A short description of assay [3]: Cytotoxicity against human THP1 cells assessed as growth inhibition at 50 uM after 48 hrs by SRB assay. The following applies: THP-1, 48 h, read-out: GI. Type of assay: functional. In outline:
as §1

The nature of assay [4]: Cytotoxicity against human PC3 cells assessed as growth inhibition at 50 uM after 48 hrs by SRB assay. Type of assay: functional. The following applies: PC-3, 48 h, read-out: GI. The method in brief:
as §1

Assay [5] is described as follows: Cytotoxicity against human COLO205 cells after 48 hrs by SRB assay. Type of assay: functional, cell-based. The following applies: COLO 205, 48 h. The method in brief:
(§2)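 SRB assay in 96-well plates. Cells were seeded and grown 24 h at 37 °C in a CO2 incubator, then given test material in complete medium for a further 48 h. Cells were fixed with cold 50% TCA for 1 h at 4 °C, stained 30 min with 0.4% SRB in 1% acetic acid, and washed with […]. IC50 was taken from multi-concentration testing, run only for hybrids giving >70% inhibition at 50 µM in at least one line.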

A short description of assay [6]: Cytotoxicity against human THP1 cells after 48 hrs by SRB assay. The format is functional, cell-based. The following applies: THP-1, 48 h. In outline: as §2
The nature of assay [7]: Cytotoxicity against human HCT116 cells after 48 hrs by SRB assay. The format is functional, cell-based. The following applies: HCT-116, 48 h. The method in brief:
as §2

The target of assay [8] is Tubulin. The assay is described as follows: Inhibition of tubulin (unknown origin) polymerization measured after 1 hr by ELISA plate reader analysis. Type of assay: protein-complex assay, Homo sapiens. The method in brief: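 Kit-based turbidity assay using tubulin (10 mg in general tubulin buffer with GTP). Compounds were diluted from DMSO stocks, preincubated 2 min at 37 °C in general tubulin buffer, then tubulin diluted in polymerization buffer (general and glycerol tubulin buffers plus GTP) was added. Absorbance at 340 nm was read after 1 h at 37 °C.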

Molecules are shown by their SMILES.

For orientation: IC50 means the point on the concentration scale where inhibition reaches its midpoint.

For `COc1ccc(/C=C/C(=O)/C=C/c2ccc(OCc3cn(CCOc4cc(=O)oc5ccccc45)nn3)c(OC)c2)cc1OC`, the inhibition of growth at 50 µM in assay [1] came out at 82%; in assay [2], 80%; in assay [3], 90%; in assay [4] it was 19%. Besides, the IC50 is 6.78 µM in assay [5], 2.34 µM in assay [6], 4.71 µM in assay [7] and 2.88 µM in assay [8].
In the case of `COc1ccccc1/C=C/C(=O)/C=C/c1ccc(OCc2cn(CCOc3cc(=O)oc4ccccc34)nn2)c(OC)c1`, the inhibition of growth at 50 µM turned out to be 70% in assay [1], 67% in assay [2], 75% in assay [3] and 11% in assay [4]. Besides, the IC50 turned out to be 11.5 µM in assay [5], 7.33 µM in assay [6] and 9.49 µM in assay [7].
Turning to `COc1ccc(/C=C/C(=O)/C=C/c2ccc(OCc3cn(CCOc4cc(=O)oc5ccccc45)nn3)c(OC)c2)cc1`, the inhibition of growth at 50 µM was found to be 71% in assay [1], 68% in assay [2], 78% in assay [3] and 15% in assay [4]. Moreover, the IC50 in assay [5] worked out at 11.3 µM; in assay [6] it was 7.41 µM; in assay [7], 9.29 µM.
Regarding `COc1cc(/C=C/C(=O)/C=C/c2cc(OC)c(OC)c(OC)c2)ccc1OCc1cn(CCOc2cc(=O)oc3ccccc23)nn1`, the inhibition of growth at 50 µM in assay [1] turned out to be 89%; in assay [2] it was 86%; in assay [3] it was 99%; in assay [4], 22%. Besides, the IC50 was determined as 4.68 µM in assay [5], 0.82 µM in assay [6], 2.21 µM in assay [7] and 1.55 µM in assay [8].
As to `COc1cc(/C=C/C(=O)/C=C/c2ccco2)ccc1OCc1cn(CCOc2cc(=O)oc3ccccc23)nn1`, the inhibition of growth at 50 µM in assay [1] was 72%; in assay [2] it was 68%; in assay [3], 78%; in assay [4], 14%. Further, the IC50 in assay [5] is 11.8 µM; in assay [6] it was 7.87 µM; in assay [7], 9.18 µM.
Consider `COc1cc(/C=C/C(=O)/C=C/c2cccc3ccccc23)ccc1OCc1cn(CCOc2cc(=O)oc3ccccc23)nn1`, for which the inhibition of growth at 50 µM in assay [1] is 83%; in assay [2] it was 85%; in assay [3], 89%; in assay [4] it was 20%. Also, the IC50 came out at 9.95 µM in assay [5], 4.48 µM in assay [6], 6.54 µM in assay [7] and 7.65 µM in assay [8].
With `COc1cc(/C=C/C(=O)/C=C/c2cccs2)ccc1OCc1cn(CCOc2cc(=O)oc3ccccc23)nn1`, the inhibition of growth at 50 µM in assay [1] came out at 71%; in assay [2], 66%; in assay [3], 76%; in assay [4] it was 12%. Also, the half-inhibitory concentration (IC50) in assay [5] turned out to be 11.4 µM; in assay [6], 7.14 µM; in assay [7], 9.29 µM.
On to `COc1ccc(/C=C/C(=O)/C=C/c2ccc(OCc3cn(CCCOc4cc(=O)oc5ccccc45)nn3)c(OC)c2)cc1OC`, for which the inhibition of growth at 50 µM in assay [1] stood at 67%; in assay [2], 65%; in assay [3] it was 73%; in assay [4], 9%. The values for the IC50 in assay [5], in assay [6] and in assay [7] were 13 µM, 8.51 µM and 11 µM, respectively.
Take `COc1cc(/C=C/C(=O)/C=C/c2cccc3ccccc23)ccc1OCc1cn(CCCOc2cc(=O)oc3ccccc23)nn1`: the inhibition of growth at 50 µM in assay [1] came out at 66%; in assay [2], 64%; in assay [3], 71%; in assay [4], 8%. The IC50 in assay [5] was determined as 12.7 µM; in assay [6] it was 8.41 µM; in assay [7], 10.4 µM.
Regarding `COc1cc(/C=C/C(=O)/C=C/c2cc(OC)c(OC)c(OC)c2)ccc1OCc1cn(CCCCOc2cc(=O)oc3ccccc23)nn1`, the inhibition of growth at 50 µM in assay [1] was determined as 63%; in assay [2] it was 60%; in assay [3] it was 65%; in assay [4] it was 5%.
For the compound `COc1cccc(/C=C/C(=O)/C=C/c2ccc(OCc3cn(CCOc4cc(=O)oc5ccccc45)nn3)c(OC)c2)c1`, the inhibition of growth at 50 µM was found to be 70% in assay [1], 69% in assay [2], 77% in assay [3] and 13% in assay [4]. The IC50 in assay [5] is 11.9 µM; in assay [6], 7.13 µM; in assay [7], 9.76 µM.
Turning to `COc1cc(/C=C/C(=O)/C=C/c2cc(OC)c(OC)c(OC)c2)ccc1OCc1cn(CCCOc2cc(=O)oc3ccccc23)nn1`, the inhibition of growth at 50 µM in assay [1] was determined as 76%; in assay [2], 74%; in assay [3] it was 79%; in assay [4], 12%. Also, the IC50 in assay [5] is 10.6 µM; in assay [6] it was 5.43 µM; in assay [7] it was 8.65 µM.
